Here are results for 24 compounds from ChEMBL document CHEMBL1136886, “Optimization of benzimidazole series as opioid receptor-like 1 (ORL1) antagonists: SAR study directed toward improvement of selectivity over hERG activity” (Bioorg Med Chem Lett, 2009).

For data set [1], the target named is T1, Nociceptin receptor (Homo sapiens, UniProt P41146). Put plainly: Displacement of [125I]Tyr14-NC/OFQ from human ORL1 receptor. The gist of the method:
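Membrane fractions of CHO cells expressing human ORL1; binding affinity from displacement of radioligand [125I]Tyr14-NC/OFQ.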
On the technique in general: Loss of bound radioactivity is the signal in a displacement assay; it reports binding, not function.

Data set [2] addresses Voltage-gated inwardly rectifying potassium channel KCNH2 (Homo sapiens, UniProt Q12809). Put plainly: Displacement of [35S]MK499 from human ERG expressed in HEK293 cells.
For data set [3], the target named is T1, Nociceptin receptor. Put plainly: Antagonist activity at ORL1 receptor expressed in CHO cells assessed as inhibition of NC/OFQ-stimulated [35S]GTPgammaS binding. It is filed as functional, cell-based. In outline: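 Membrane fractions of CHO cells expressing ORL1 used; functional activity measured by [35S]GTPγS binding to G proteins.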
Data set [4] in a line: Lipophilicity, log D at pH 7.4 by shake-flask method. It is filed as physicochemical. The note with it: buffer.
Another data set deals with Mu-type opioid receptor (Homo sapiens, UniProt P35372). The data set can be described thus: Displacement of [3H]diprenorphin from human cloned mu opioid receptor expressed in CHO cells. It is filed as cell-based.
Sequence of Mu-type opioid receptor (P35372 whole entry): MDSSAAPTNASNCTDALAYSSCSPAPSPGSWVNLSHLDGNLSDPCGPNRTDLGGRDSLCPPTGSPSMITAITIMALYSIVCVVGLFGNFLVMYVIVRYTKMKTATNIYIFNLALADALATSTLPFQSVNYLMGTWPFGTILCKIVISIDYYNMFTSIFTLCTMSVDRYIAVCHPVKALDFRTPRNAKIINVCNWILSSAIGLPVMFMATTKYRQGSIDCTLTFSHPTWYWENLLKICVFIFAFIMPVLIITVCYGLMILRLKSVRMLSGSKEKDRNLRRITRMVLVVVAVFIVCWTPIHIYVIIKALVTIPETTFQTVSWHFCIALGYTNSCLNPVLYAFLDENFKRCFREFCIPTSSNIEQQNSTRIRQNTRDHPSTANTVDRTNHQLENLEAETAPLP
For data set [5], the target named is Kappa-type opioid receptor (Homo sapiens, UniProt P41145). The data set can be described thus: Displacement of [3H]U69593 from human cloned kappa opioid receptor expressed in CHO cells. It is filed as cell-based.
Sequence of Kappa-type opioid receptor (P41145 whole entry): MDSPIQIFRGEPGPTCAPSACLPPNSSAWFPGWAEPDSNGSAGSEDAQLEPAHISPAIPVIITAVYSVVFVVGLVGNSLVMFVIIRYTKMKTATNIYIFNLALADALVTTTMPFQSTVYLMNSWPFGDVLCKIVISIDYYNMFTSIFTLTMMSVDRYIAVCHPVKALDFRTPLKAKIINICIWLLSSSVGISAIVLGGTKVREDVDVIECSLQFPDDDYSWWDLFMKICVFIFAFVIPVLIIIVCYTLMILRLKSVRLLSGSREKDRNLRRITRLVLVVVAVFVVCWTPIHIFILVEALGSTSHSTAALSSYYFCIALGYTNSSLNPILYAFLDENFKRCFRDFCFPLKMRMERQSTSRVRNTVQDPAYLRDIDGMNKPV

The structures appear in SMILES notation. Where only a bound is given, the exact number is not on record here.

T1 sequence (P41146 whole entry): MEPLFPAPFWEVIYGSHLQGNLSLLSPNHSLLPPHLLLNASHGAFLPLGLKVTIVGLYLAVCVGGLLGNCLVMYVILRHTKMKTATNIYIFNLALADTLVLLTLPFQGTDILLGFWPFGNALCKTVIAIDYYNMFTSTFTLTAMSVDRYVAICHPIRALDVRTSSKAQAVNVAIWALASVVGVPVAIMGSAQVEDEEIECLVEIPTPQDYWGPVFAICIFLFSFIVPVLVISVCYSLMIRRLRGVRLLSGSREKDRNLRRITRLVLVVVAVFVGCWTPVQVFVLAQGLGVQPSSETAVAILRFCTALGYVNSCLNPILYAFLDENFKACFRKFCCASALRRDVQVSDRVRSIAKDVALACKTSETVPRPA
Sequence of Voltage-gated inwardly rectifying potassium channel KCNH2 (Q12809 whole entry): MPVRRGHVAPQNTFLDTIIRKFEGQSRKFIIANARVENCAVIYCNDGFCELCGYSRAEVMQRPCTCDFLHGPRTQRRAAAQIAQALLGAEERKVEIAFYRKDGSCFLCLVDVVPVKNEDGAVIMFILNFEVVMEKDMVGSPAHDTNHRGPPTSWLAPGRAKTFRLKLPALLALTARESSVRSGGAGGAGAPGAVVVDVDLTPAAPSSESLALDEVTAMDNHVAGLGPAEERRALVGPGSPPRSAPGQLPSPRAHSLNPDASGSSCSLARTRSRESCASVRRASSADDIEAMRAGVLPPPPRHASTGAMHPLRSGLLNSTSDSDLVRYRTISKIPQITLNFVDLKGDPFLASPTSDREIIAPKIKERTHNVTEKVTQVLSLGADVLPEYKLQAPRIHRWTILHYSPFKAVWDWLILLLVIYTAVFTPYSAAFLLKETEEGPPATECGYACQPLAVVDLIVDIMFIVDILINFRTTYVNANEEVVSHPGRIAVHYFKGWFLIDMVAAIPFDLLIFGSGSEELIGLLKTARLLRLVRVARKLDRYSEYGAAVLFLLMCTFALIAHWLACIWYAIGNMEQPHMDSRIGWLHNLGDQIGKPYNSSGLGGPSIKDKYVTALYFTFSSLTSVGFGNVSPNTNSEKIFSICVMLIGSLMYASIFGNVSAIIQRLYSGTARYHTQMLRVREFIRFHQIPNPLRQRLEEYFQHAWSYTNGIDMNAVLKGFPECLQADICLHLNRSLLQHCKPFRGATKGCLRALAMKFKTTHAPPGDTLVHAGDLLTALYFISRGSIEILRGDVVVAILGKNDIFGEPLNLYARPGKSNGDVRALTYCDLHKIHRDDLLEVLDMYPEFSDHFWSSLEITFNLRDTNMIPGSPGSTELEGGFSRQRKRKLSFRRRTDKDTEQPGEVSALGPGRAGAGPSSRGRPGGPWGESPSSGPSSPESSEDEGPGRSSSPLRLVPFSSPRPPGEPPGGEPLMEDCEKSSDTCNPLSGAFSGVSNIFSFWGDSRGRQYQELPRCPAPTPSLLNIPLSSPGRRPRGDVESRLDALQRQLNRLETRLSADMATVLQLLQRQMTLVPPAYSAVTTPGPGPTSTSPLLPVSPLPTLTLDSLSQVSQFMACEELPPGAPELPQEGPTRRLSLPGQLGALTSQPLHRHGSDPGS

By IC50 is commonly meant the concentration that inhibits the measured activity by half. Consider `C[C@@H]1CN(CC(F)F)CCN1c1cc2[nH]c(SC(C)(C)C)nc2cc1Cl`, for which the figures for the IC50 (at Nociceptin receptor [1]; in data set [2]) were 23 nM and greater than 10000 nM, respectively.
With `CCN1CCN(c2cc3[nH]c(SC(C)(C)C)nc3cc2Cl)CC1`, the IC50 on Nociceptin receptor [1] stood at 22 nM.
Turning to `CCN1CCN(c2cc3[nH]c(SC(C)(C)CCNC(=O)OC)nc3cc2Cl)CC1`, the IC50 amounted to 21 nM at Nociceptin receptor [1] and 8.6 nM on Nociceptin receptor [3].
For `CCOC(=O)N1CCC(C)(Sc2nc3cc(Cl)c(N4CCN(CC)CC4)cc3[nH]2)CC1` the same measures were 4.3 nM and 1.1 nM.
What is called logD is the decadic logarithm of the distribution of all forms, ionised or not, between an organic phase and buffer at a given pH. Read a high logD as higher lipophilicity. Consider `CCN1CCN(c2cc3[nH]c(S[C@]4(C)CC[C@@H](c5nc(C)no5)CC4)nc3cc2Cl)CC1`, for which the IC50 at Nociceptin receptor [1] is 1.7 nM; at Nociceptin receptor [3], 0.91 nM. In data set [4], this compound displayed a logD of 3.8.
For `C[C@@H]1CN(CC#N)CCN1c1cc2[nH]c(SC(C)(C)C)nc2cc1Cl`, at Nociceptin receptor [1], the half-maximal inhibitory concentration (IC50) was found to be 61 nM.
On to `CCN1CCN(c2cc3[nH]c(S[C@]4(C)CC[C@@H](c5nnn(C)n5)CC4)nc3cc2Cl)CC1`, for which the IC50 on Nociceptin receptor [1] was 2.2 nM; on Nociceptin receptor [3], 0.9 nM. In data set [4], this compound displayed a logD of 3.1.
With `C[C@@H]1CN(CCC#N)CCN1c1cc2[nH]c(SC(C)(C)C)nc2cc1Cl`, the IC50 at Nociceptin receptor [1] was 27 nM; at Nociceptin receptor [3] it was 6.4 nM; in data set [2], greater than 10000 nM.
Turning to `CCN1CCN(c2cc3[nH]c(S[C@]4(C)CC[C@@H](N(C)C(C)=O)CC4)nc3cc2Cl)CC1`, the IC50 on Nociceptin receptor [1] amounted to 0.81 nM; on Nociceptin receptor [3] it was 1.3 nM; at Mu-type opioid receptor it was 840 nM; in data set [5], 160 nM. In data set [4], this compound yielded a pH-dependent lipophilicity (logD) of 2.7.
Consider `CCN1CCN(c2cc3[nH]c(S[C@]4(C)CC[C@@H](NS(C)(=O)=O)CC4)nc3cc2Cl)CC1`, for which the results for the half-inhibitory concentration (IC50) (on Nociceptin receptor [1]; on Nociceptin receptor [3]; in data set [2]) were 2.1 nM, 1.8 nM and greater than 10000 nM, respectively. Also, in data set [4], the logD was determined as 2.5.
In the case of `CCN1CCN(c2cc3[nH]c(S[C@]4(C)CC[C@@H](c5nnco5)CC4)nc3cc2Cl)CC1`, the IC50 at Nociceptin receptor [1] amounted to 1.1 nM; at Nociceptin receptor [3], 0.59 nM.
The like results for `CCN1CCN(c2cc3[nH]c(S[C@]4(C)CC[C@@H](c5nnc(C)o5)CC4)nc3cc2Cl)CC1` were, in that order, 1.8 nM and 7.1 nM.
The compound `C[C@@H]1CN(CC(F)(F)F)CCN1c1cc2[nH]c(SC(C)(C)C)nc2cc1Cl` displayed an IC50 on Nociceptin receptor [1] of 630 nM.
Take `CCN1CCN(c2cc3[nH]c(S[C@]4(C)CC[C@@H](NC(C)=O)CC4)nc3cc2Cl)CC1`: the IC50 is 1.9 nM at Nociceptin receptor [1], 1.1 nM at Nociceptin receptor [3] and greater than 10000 nM in data set [2]. The compound also came in with a logD in data set [4] of 2.5.
In the case of `CCN1CCN(c2cc3[nH]c(S[C@]4(C)CC[C@H](NC(=O)OC)CC4)nc3cc2Cl)CC1`, the half-maximal inhibitory concentration (IC50) on Nociceptin receptor [1] came out at 9.5 nM; on Nociceptin receptor [3], 2.1 nM; in data set [2] it was 1500 nM.
For `CCN1CCN(c2cc3[nH]c(S[C@]4(C)CC[C@@H](NC(=O)OC)CC4)nc3cc2Cl)CC1`, the results for the IC50 (at Nociceptin receptor [1]; on Nociceptin receptor [3]; in data set [2]) were 2.4 nM, 0.72 nM and 3500 nM, respectively. This compound gave a logD in data set [4] of 3.4.
For the compound `CCN1CCN(c2cc3[nH]c(S[C@]4(C)CC[C@@H](C(=O)NC)CC4)nc3cc2Cl)CC1`, the half-inhibitory concentration (IC50) on Nociceptin receptor [1] was 1 nM; at Nociceptin receptor [3], 1.1 nM; in data set [2], greater than 10000 nM.
For `CCN1CCN(c2cc3[nH]c(SC(C)(C)C)nc3cc2Cl)[C@H](C)C1` the same measures were 9.2 nM, 2.9 nM and 990 nM.
Regarding `CCN1CCN(c2cc3[nH]c(S[C@]4(C)CC[C@@H](S(C)(=O)=O)CC4)nc3cc2Cl)CC1`, the IC50 at Nociceptin receptor [1] is 6.9 nM; at Nociceptin receptor [3] it was 4 nM; in data set [2], greater than 10000 nM.
For `C[C@@H]1CN(CCO)CCN1c1cc2[nH]c(SC(C)(C)C)nc2cc1Cl`, the IC50 in data set [2] amounted to 1600 nM.
For `CCN1CCN(c2cc3[nH]c(S[C@]4(C)CC[C@@H](N5CCCC5=O)CC4)nc3cc2Cl)CC1`, the values for the IC50 (on Nociceptin receptor [1]; at Nociceptin receptor [3]; in data set [2]) were 1.4 nM, 0.55 nM and greater than 10000 nM, respectively. The same compound gave a logD in data set [4] of 2.9.
For the compound `CCN1CCN(c2cc3[nH]c(S[C@]4(C)CC[C@@H](c5nnnn5C)CC4)nc3cc2Cl)CC1`, the IC50 was determined as 7.4 nM at Nociceptin receptor [1] and 3.7 nM on Nociceptin receptor [3]. In data set [4], the logD came to 2.3.
Regarding `CC(=O)CN1CCN(c2cc3[nH]c(SC(C)(C)C)nc3cc2Cl)C(C)C1` (racemic), the concentration for half-maximal inhibition (IC50) on Nociceptin receptor [3] was 41 nM; in data set [2], greater than 10000 nM.
For `CCN1CCN(c2cc3[nH]c(SC4(C)CCC(NC(=O)OC)C4)nc3cc2Cl)CC1` (racemic), the half-maximal inhibitory concentration (IC50) on Nociceptin receptor [3] was found to be 46 nM.
